Experiments:
Assay type in all cases: toxicity, cell-based
Fibroblast = assay: Incucyte cell viability with human fibroblast; details: 10 µM, compound concentration 10 uM; further: filed as whole numbers so only -1 and 0 and 1 occur
HEK-293T = assay: Incucyte cell viability with HEK293T; details: human, 10 µM, compound concentration 10 uM; further: filed as whole numbers so only -1 and 0 and 1 occur
U2OS [1] = assay: Incucyte cell viability with U2OS; details: human, 10 µM, compound concentration 10 uM; further: filed as whole numbers so only -1 and 0 and 1 occur
U2OS [2] = assay: Multiplex assay against U2OS; details: human
Method in brief: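 Hoechst33342, BioTracker Green Microtubule Cytoskeleton Dye, MitoTracker Red and Annexin V Alexa Fluor 680 were added to live cells at seeding, and imaging on a CQ1 microscope at 37°C and 5% CO2 followed compound addition. Gating by CellPathfinder machine learning separated cells into Hoechst high-intensity objects or normal cells, then normal cells into healthy, pyknosed or fragmented nuclei, then pyknosed cells into mitotic or apoptotic. Per cents of healthy-nucleus cells are reported for the tubulin, mitochondrial-mass and membrane-permeability phenotypes.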

[3] = 6 h, replicate number 1, timepoint 6 hours
[4] = 12 h, replicate number 1, timepoint 12 hours
[5] = 12 h, replicate number 2, timepoint 12 hours
[6] = 18 h, replicate number 1, timepoint 18 hours
[7] = 24 h, replicate number 1, timepoint 24 hours
[8] = 24 h, replicate number 2, timepoint 24 hours
[9] = 12 h, 1 µM, compound concentration 1 uM, replicate 1
[10] = 12 h, 1 µM, compound concentration 1 uM, replicate 2
[11] = 12 h, 10 µM, compound concentration 10 uM, replicate 1
[12] = 12 h, 10 µM, compound concentration 10 uM, replicate 2
[13] = 24 h, 1 µM, compound concentration 1 uM, replicate 1
[14] = 24 h, 1 µM, compound concentration 1 uM, replicate 2
[15] = 24 h, 10 µM, compound concentration 10 uM, replicate 1
[16] = 24 h, 10 µM, compound concentration 10 uM, replicate 2

## c1ccc2oc(-c3csc(C4CCN(Cc5nc6ncccc6[nH]5)CC4)n3)cc2c1
Fibroblast; [3]
  Growth Rate: 0
Fibroblast; [4]
  Growth Rate: 0
Fibroblast; [5]
  Growth Rate: 1
Fibroblast; [6]
  Growth Rate: 0
Fibroblast; 18 h, replicate number 2, timepoint 18 hours
  Growth Rate: 1
Fibroblast; [7]
  Growth Rate: 0
Fibroblast; [8]
  Growth Rate: 1
HEK-293T; [3]
  Growth Rate: 0
HEK-293T; [4]
  Growth Rate: 0
HEK-293T; [6]
  Growth Rate: 0
HEK-293T; [7]
  Growth Rate: 0
U2OS [1]; 0 h, replicate number 2, timepoint 0 hours
  Growth Rate: 1
U2OS [1]; [3]
  Growth Rate: 0
U2OS [1]; [4]
  Growth Rate: 0
U2OS [1]; [5]
  Growth Rate: 1
U2OS [1]; [6]
  Growth Rate: 0
U2OS [1]; [7]
  Growth Rate: 1
U2OS [1]; [8]
  Growth Rate: 0
U2OS [2]; [9]
  Population Apoptotic (%): 8%
  Population Fragmented Nuclei (%): 2%
  Population Healthy Nuclei (%): 90%
  Population Hoechst High Intensity Objects (%): 3%
  Population Membrane Permeable-Phenotype (%): 12%
  Population Mitochondria Different-Phenotype (%): 15%
  Population Mitotic Cells (%): 91%
  Population Normal (%): 96%
  Population Pyknosed Nuclei (%): 6%
  Population Tubulin-Different-Phenotype (%): 10%
  Total Cell Count: 182
U2OS [2]; [10]
  Population Apoptotic (%): 25%
  Population Fragmented Nuclei (%): 8%
  Population Healthy Nuclei (%): 85%
  Population Hoechst High Intensity Objects (%): 7%
  Population Membrane Permeable-Phenotype (%): 8%
  Population Mitochondria Different-Phenotype (%): 27%
  Population Mitotic Cells (%): 75%
  Population Normal (%): 92%
  Population Tubulin-Different-Phenotype (%): 15%
  Total Cell Count: 141
U2OS [2]; [11]
  Population Apoptotic (%): 42%
  Population Fragmented Nuclei (%): 4%
  Population Healthy Nuclei (%): 91%
  Population Hoechst High Intensity Objects (%): 3%
  Population Membrane Permeable-Phenotype (%): 9%
  Population Mitochondria Different-Phenotype (%): 25%
  Population Mitotic Cells (%): 57%
  Population Normal (%): 96%
  Population Pyknosed Nuclei (%): 3%
  Population Tubulin-Different-Phenotype (%): 29%
  Total Cell Count: 205
U2OS [2]; [12]
  Population Apoptotic (%): 25%
  Population Fragmented Nuclei (%): 7%
  Population Healthy Nuclei (%): 88%
  Population Hoechst High Intensity Objects (%): 15%
  Population Membrane Permeable-Phenotype (%): 18%
  Population Mitochondria Different-Phenotype (%): 34%
  Population Mitotic Cells (%): 75%
  Population Normal (%): 84%
  Population Pyknosed Nuclei (%): 4%
  Population Tubulin-Different-Phenotype (%): 34%
  Total Cell Count: 114
U2OS [2]; [13]
  Population Apoptotic (%): 40%
  Population Fragmented Nuclei (%): 2%
  Population Healthy Nuclei (%): 90%
  Population Hoechst High Intensity Objects (%): 2%
  Population Membrane Permeable-Phenotype (%): 7%
  Population Mitochondria Different-Phenotype (%): 16%
  Population Mitotic Cells (%): 60%
  Population Normal (%): 97%
  Population Tubulin-Different-Phenotype (%): 19%
  Total Cell Count: 223
U2OS [2]; [14]
  Population Apoptotic (%): 25%
  Population Fragmented Nuclei (%): 4%
  Population Healthy Nuclei (%): 88%
  Population Hoechst High Intensity Objects (%): 3%
  Population Membrane Permeable-Phenotype (%): 9%
  Population Mitochondria Different-Phenotype (%): 24%
  Population Mitotic Cells (%): 75%
  Population Normal (%): 96%
  Population Pyknosed Nuclei (%): 6%
  Population Tubulin-Different-Phenotype (%): 22%
  Total Cell Count: 181
U2OS [2]; [15]
  Population Apoptotic (%): 45%
  Population Fragmented Nuclei (%): 5%
  Population Healthy Nuclei (%): 90%
  Population Hoechst High Intensity Objects (%): 1%
  Population Membrane Permeable-Phenotype (%): 5%
  Population Mitochondria Different-Phenotype (%): 14%
  Population Mitotic Cells (%): 54%
  Population Normal (%): 98%
  Population Pyknosed Nuclei (%): 3%
  Total Cell Count: 282
U2OS [2]; [16]
  Population Apoptotic (%): 0%
  Population Fragmented Nuclei (%): 4%
  Population Healthy Nuclei (%): 91%
  Population Hoechst High Intensity Objects (%): 9%
  Population Membrane Permeable-Phenotype (%): 11%
  Population Mitochondria Different-Phenotype (%): 33%
  Population Mitotic Cells (%): 100%
  Population Normal (%): 90%
  Population Pyknosed Nuclei (%): 4%
  Population Tubulin-Different-Phenotype (%): 33%
  Total Cell Count: 137

Source: ChEMBL document CHEMBL4689842, “EUbOPEN Chemogenomics Library wave 1” (2021)
